Source: ChEMBL document CHEMBL1155133, “Synthesis, cytotoxicity, and antioxidative activity of minor prenylated chalcones from Humulus lupulus” (J Nat Prod, 2008)

Legend:
[1] = Antioxidant activity assessed as trolox equivalents at 0.1 to 1 uM by ORAC-fluorescein assay; type: functional
Outline: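 Fluorescein probe at 300 nM final in 75 mM phosphate buffer, pH 7.4. Samples at five concentrations (0.1-1.0 µM) preincubated with probe at 37 °C for 15 min. AAPH (12 mM final) then added. Fluorescence (ex 485/em 536 nm) read every minute for 80 min at 37 °C. Quadruplicates, ≥4 independent assays. AUC converted to Trolox equivalents (mean ± SD) using a 1-8 µM Trolox curve run in each assay.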

HeLa = experiment: Cytotoxicity against human HeLa cells by MTT assay after 72 hrs; type: functional, cell-based
Outline: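 HeLa (ATCC […]) cells grown in MEM with 10% FCS and 2 mM L-glutamine at 37 °C, 5% CO2. MTT colorimetric read-out at 560 nm. Eight concentrations tested in duplicate, with experiments repeated three times. IC50 reported as mean ± SD.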

[2] = Antioxidant activity assessed as trolox equivalents at 0.2 to 1 uM by ORAC-fluorescein assay; type: functional
[3] = Antioxidant activity assessed as trolox equivalents at 0.2 to 0.6 uM by ORAC-fluorescein assay; type: functional
[4] = Antioxidant activity assessed as trolox equivalents at 0.4 to 1.3 uM by ORAC-fluorescein assay; type: functional

## CC(C)=CCC/C(C)=C/Cc1c(O)cc(O)c(C(=O)/C=C/c2ccc(O)cc2)c1O
[1]
  Activity: 2.3
HeLa
  IC50: 18.2 µM

## COc1cc(O)c(C/C=C(\C)CCC=C(C)C)c(O)c1C(=O)/C=C/c1ccc(O)cc1
[1]
  Activity: 3.4
HeLa
  IC50: 8.2 µM

## O=C(O)/C=C/c1ccc(O)c(O)c1
[2]
  Activity: 6.6

## O=c1c(O)c(-c2ccc(O)c(O)c2)oc2cc(O)cc(O)c12
[3]
  Activity: 10.5

## COc1c(CC=C(C)C)c(O)cc(O)c1C(=O)/C=C/c1ccc(O)cc1
[1]
  Activity: 5.2
HeLa
  IC50: 10.4 µM

## COc1cc(O)c(C(=O)/C=C/c2ccc(O)cc2)c(OC)c1 [FLAVOKAWAIN C]
[1]
  Activity: 4
HeLa
  IC50: 19.2 µM

## COc1cc2c(c(O)c1C(=O)/C=C/c1ccc(O)cc1)C=CC(C)(C)O2 [XANTHOHUMOL C]
[1]
  Activity: 1.8
HeLa
  IC50: 12.5 µM

## COc1cc(O)c(CCC(C)(C)O)c(O)c1C(=O)/C=C/c1ccc(O)cc1 [XANTHOHUMOL H]
[1]
  Activity: 4.8
HeLa
  IC50: 9.2 µM

## COc1cc(O)c(CC=C(C)C)c(O)c1C(=O)/C=C/c1ccc(O)cc1
[1]
  Activity: 2.3

## COc1cc(OC)c(C(=O)/C=C/c2ccc(O)cc2)c(O)c1C
[1]
  Activity: 2.1
HeLa
  IC50: 12.2 µM

## COc1c(CC=C(C)C)c(O)c(CC=C(C)C)c(O)c1C(=O)/C=C/c1ccc(O)cc1
[1]
  Activity: 1.9
HeLa
  IC50: 9.7 µM

## COc1cc2c(c(O)c1C(=O)/C=C/c1ccc(O)cc1)CCC(C)(C)O2
[1]
  Activity: 1.7
HeLa
  IC50: 15.4 µM

## COc1cc(/C=C/C(=O)O)ccc1O
[4]
  Activity: 4.4
